From ChEMBL document CHEMBL3808367, “Novel HIV-1 Non-nucleoside Reverse Transcriptase Inhibitor Agents: Optimization of Diarylanilines with High Potency against Wild-Type and Rilpivirine-Resistant E138K Mutant Virus” (J Med Chem, 2016)
In brackets after ≈: the same amount, converted by molar mass.

What was measured:
Liver microsome = experiment: Half life in human liver microsomes at 1 uM by LC-MS analysis; assay type: ADME
How it was run: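 Compound at 1 µM final with 0.1 mg/mL human liver microsomes, 5 mM MgCl2, 1.0 mM NADPH in 0.1 M potassium phosphate pH 7.4 at 37 °C. Quenched with ice-cold acetonitrile at 0, 5, 15, 30 and 45 min, in duplicate. Parent measured by LC-MS/MS (MRM, ESI).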

[1] = system: Human immunodeficiency virus 1; experiment: Antiviral activity against rilpivirine resistant HIV1 harboring reverse transcriptase E138K mutant assessed as inhibition of viral infection in human TZM-bl cells measured after 1 day by luciferase reporter gene assay; assay type: functional, organism-based; settings: Human immunodeficiency virus 1, TZM-bl, 24 h
[2] = system: Human immunodeficiency virus 1; experiment: Antiviral activity against HIV1 NL4-3 assessed as inhibition of viral infection in human TZM-bl cells measured after 1 day by luciferase reporter gene assay; assay type: functional, organism-based; settings: Human immunodeficiency virus 1, NL4-3, TZM-bl, 24 h
[3] = Cytotoxicity against human TZM-bl cells assessed as reduction in cell viability after 1 day by CytoTox-Glo assay; assay type: cell-based; settings: for CC50 at 24 h: TZM-bl cells; for CC50: tzm, 24 h
How it was run: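 TZM-bl cells exposed to graded compound concentrations for 1 day, run in parallel with the antiviral assay. Viability read by CytoTox-Glo following the manufacturer's protocol.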

[4] = system: Human immunodeficiency virus 1; experiment: Resistance index, ratio of EC50 for rilpivirine resistant HIV1 harboring reverse transcriptase E138K mutant infected in human TZM-bl cells to EC50 for HIV1 NL4-3 infected in human TZM-bl cells; assay type: functional
[5] = system: Human immunodeficiency virus 1; experiment: Resistance index, ratio of EC50 for […] resistant HIV1 A17 harboring reverse transcriptase K103N/Y181C double mutant infected in human MT2 cells to EC50 for HIV1 3B infected in human MT2 cells; assay type: functional
How it was run: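 Fold change is EC50 against A17 (K103N/Y181C) divided by EC50 against IIIB. Both are from the MT-2 assay: 100 TCID50 virus, overnight exposure to compound, then compound-free medium, and day-4 p24 ELISA.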

[6] = Metabolic stability in human liver microsomes assessed as parent compound remaining at 1 uM incubated for 30 mins in presence of NADPH by LC-MS analysis; assay type: ADME; settings: read-out: Stability
How it was run: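 Compound at 1 µM final with 0.1 mg/mL human liver microsomes, 5 mM MgCl2, 1.0 mM NADPH in 0.1 M potassium phosphate pH 7.4 at 37 °C. Parent measured by LC-MS/MS (MRM, ESI).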

[7] = n-octanol-water partition coefficient, logP of compound at pH 7.4 stirred for 24 hrs followed by overnight incubation by HPLC analysis; assay type: physicochemical
[8] = Selectivity index, ratio of CC50 for human TZM-bl cells to EC50 for HIV1 3B infected in human MT2 cells; assay type: toxicity, cell-based
[9] = Aqueous solubility in pH 7.4 phosphate buffer at 10 mg/ml after 4 hrs by UV-HPLC method; assay type: physicochemical; settings: pH 7.4, 4 h
[10] = Aqueous solubility in 0.01 M Hcl at pH 2 at 10 mg/ml after 4 hrs by UV-HPLC method; assay type: physicochemical; settings: buffer, pH 2, 4 h
[11] = system: Human immunodeficiency virus 1; experiment: Antiviral activity against HIV1 3B infected in human MT2 cells measured on day 4 post infection by p24 ELISA method; assay type: functional, organism-based; settings: Human immunodeficiency virus 1, 3B, MT2, 96 h
[12] = system: Human immunodeficiency virus 1; experiment: Antiviral activity against […] resistant HIV1 A17 harboring reverse transcriptase K103N/Y181C double mutant infected in human MT2 cells measured on day 4 post infection by p24 ELISA method; assay type: functional, organism-based; settings: Human immunodeficiency virus 1, A17, MT2, 96 h
How it was run: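 MT-2 cells (10^4 per well) were infected with 100 TCID50 of IIIB or A17 in RPMI 1640 with 10% FBS, with or without graded compound concentrations, overnight. Medium was then replaced with compound-free medium. On day 4, supernatant was mixed with an equal volume of 5% Triton X-100 and p24 was quantified by ELISA. EC50 was calculated from percent inhibition of p24 production.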

[13] = system: Human immunodeficiency virus 1; experiment: Resistance index, ratio of EC50 for rilpivirine resistant HIV1 harboring reverse transcriptase K101E mutant infected in human TZM-bl cells to EC50 for HIV1 NL4-3 infected in human TZM-bl cells; assay type: functional
[14] = system: Human immunodeficiency virus 1; experiment: Resistance index, ratio of EC50 for HIV1 NL4-3 harboring reverse transcriptase K101E mutant infected in human TZM-bl cells to EC50 for HIV1 NL4-3 infected in human TZM-bl cells; assay type: functional
[15] = system: Human immunodeficiency virus 1; experiment: Antiviral activity against HIV1 NL4-3 harboring reverse transcriptase E138K mutant assessed as inhibition of viral infection in human TZM-bl cells measured after 1 day by luciferase reporter gene assay; assay type: functional, organism-based; settings: Human immunodeficiency virus 1, NL4-3, TZM-bl, 24 h
How it was run: (§1)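 Single-round infection of TZM-bl cells with 800 TCID50 of NL4-3 or its RT-mutant variants, with compound at various concentrations. After 1 day, medium was replaced by Bright Glo reagent and luminescence was read.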

[16] = system: Human immunodeficiency virus 1; experiment: Antiviral activity against HIV1 NL4-3 harboring reverse transcriptase K101E mutant assessed as inhibition of viral infection in human TZM-bl cells measured after 1 day by luciferase reporter gene assay; assay type: functional, organism-based; settings: Human immunodeficiency virus 1, NL4-3, TZM-bl, 24 h; how it was run: as §1
[17] = system: Human immunodeficiency virus 1; experiment: Resistance index, ratio of EC50 for HIV1 NL4-3 harboring reverse transcriptase E138K mutant infected in human TZM-bl cells to EC50 for HIV1 NL4-3 infected in human TZM-bl cells; assay type: functional
[18] = system: Human immunodeficiency virus 1; experiment: Resistance index, ratio of EC50 for multidrug resistant HIV1 harboring reverse transcriptase L74V/M41L/V106A/T215Y multimutant infected in human TZM-bl cells to EC50 for HIV1 NL4-3 infected in human TZM-bl cells; assay type: functional
[19] = system: Human immunodeficiency virus 1; experiment: Antiviral activity against multidrug resistant HIV1 harboring reverse transcriptase L74V/M41L/V106A/T215Y multimutant assessed as inhibition of viral infection in human TZM-bl cells measured after 1 day by luciferase reporter gene assay; assay type: functional, organism-based; settings: Human immunodeficiency virus 1, TZM-bl, 24 h

Structure (SMILES)	t1/2 (Liver microsome) [h]	EC50 [1] [nM]	EC50 [2] [nM]	Ratio EC50 [4]	Ratio EC50 [5]	remaining at 0.5 h, 1 µM [6] [%]	logD at 24 h [7]	CC50 [3] [nM]	Ratio CC50/EC50 [8]	solubility [9] [µg/mL]	solubility [10] [µg/mL]	EC50 [11] [nM]	other results
COCc1cc(N)c(Nc2ccc(C#N)cc2)cc1Oc1c(C)cc(CCC#N)cc1C	3.85	13.3	1.45	9.2	0.9	90.8	3.25						CC50 at 24 h [3]: > 200000 nM
CC(=O)OCc1cc(N)c(Nc2ccc(C#N)cc2)cc1Oc1c(C)cc(CCC#N)cc1C	0.17	39.1	3.3	12	3.4	3	2.84	44800					
Cc1cc(CCC#N)cc(C)c1Oc1cc(Nc2ccc(C#N)cc2)c(N)cc1C(=O)NC1CC1		22.1	2	11		63.2	2.61	121000	12630	1.94 (≈ 4.17 µM)	141 (≈ 303 µM)	9.58	
CCOCc1cc(N)c(Nc2ccc(C#N)cc2)cc1Oc1c(C)cc(CCC#N)cc1C		88.4	14.3	6.2	12			194000	51596			3.76	EC50 [12]: 46.6 nM
CNC(=O)c1cc(N)c(Nc2ccc(C#N)cc2)cc1Oc1c(Br)cc(CCC#N)cc1OC	2.32	12.5	5.58	2.2	14	75.7	3.16	52400	24952	3.38 (≈ 6.5 µM)	25.8 (≈ 49.6 µM)	2.1	EC50 [12]: 29.3 nM
Cc1cc(CCC#N)cc(C)c1Oc1cc(Nc2ccc(C#N)cc2)c(N)cc1C(=O)NC(C)C			72.6					184000	3857			47.7	
Cc1cc(CCC#N)cc(C)c1Oc1ccc(N)c(Nc2ccc(C#N)cc2)c1		113	16	7.1					> 17241			11.6	CC50 at 24 h [3]: > 200000 nM
Cc1cc(CCC#N)cc(C)c1Oc1cc(Nc2ccc(C#N)cc2)c(N)cc1COC(=O)C1CC1	0.195	23.3	1.63	14		4.18	2.51	42200	1818	1.64 (≈ 3.41 µM)	1.24 (≈ 2.58 µM)	23.2	
Cc1cc(CCC#N)cc(C)c1Oc1cc(Nc2ccc(C#N)cc2)c(N)cc1Cl		19.7	11.3	1.7	2.7			10400	6303			1.65	Ratio EC50 [13]: 3.3; EC50 [12]: 4.49 nM
Cc1cc(CCC#N)cc(C)c1Oc1cc(Nc2ccc(C#N)cc2)c(N)cc1C(=O)N(C)C	1.65	11.7	6.16	1.9	45	72.2	2.86	38200	24025	1.08 (≈ 2.38 µM)	65.1 (≈ 144 µM)	1.59	EC50 [12]: 72.2 nM
COC(=O)c1cc(N)c(Nc2ccc(C#N)cc2)cc1Oc1c(Br)cc(CCC#N)cc1OC	2.32	9.98	5.19	1.9		81.5	2.85	10100	> 82787	0.2 (≈ 0.384 µM)	1.73 (≈ 3.32 µM)	< 0.122	
COC(=O)c1cc(N)c(Nc2ccc(C#N)cc2)cc1Oc1c(OC)cc(CCC#N)cc1OC			102					128000	389			329	
CCNC(=O)c1cc(N)c(Nc2ccc(C#N)cc2)cc1Oc1c(C)cc(CCC#N)cc1C	2.88	8.59	4.63	1.9		85.2	3.63	105000	6140	1.08 (≈ 2.38 µM)	69.4 (≈ 153 µM)	17.1	Ratio EC50 [13]: 4
COc1cc(/C=C/C#N)cc(Br)c1Oc1ccc(N)c(Nc2ccc(C#N)cc2)n1			3.25										Ratio EC50 [14]: 1.1; EC50 [15]: 3.5 nM; EC50 [16]: 3.5 nM; Ratio EC50 [17]: 1.1; Ratio EC50 [18]: 1.1; EC50 [19]: 3.5 nM
Cc1cc(CCC#N)cc(C)c1Oc1cc(Nc2ccc(C#N)cc2)c(N)cc1Br	0.833	65.2	3.26			58.3	> 5	84800		0.12 (≈ 0.26 µM)	0.25 (≈ 0.542 µM)	0.49	EC50 [12]: 13.9 nM
Cc1cc(CCC#N)cc(C)c1Oc1cc(Nc2ccc(C#N)cc2)c(N)cc1CN1CCN(C)CC1			115										
CNC(=O)OCc1cc(N)c(Nc2ccc(C#N)cc2)cc1Oc1c(C)cc(CCC#N)cc1C		93.8	16	5.8				46800	5625			8.32	
CNC(=O)c1cc(N)c(Nc2ccc(C#N)cc2)cc1Oc1c(OC)cc(CCC#N)cc1OC			178					42600	311			137	
Cc1cc(CCC#N)cc(C)c1Oc1cc(Nc2ccc(C#N)cc2)c(N)cc1CNC1CC1	1.65	25.7	0.53	48		78.4	3.69	25500	4080	13.6 (≈ 30.1 µM)	276 (≈ 611 µM)	6.25	
Cc1cc(CCC#N)cc(C)c1Oc1cc(Nc2ccc(C#N)cc2)c(N)cc1CN(C)C	3.85	23.4	2.73	8.6	1.1	93.3	2.52	23800	11019	23.4 (≈ 53.2 µM)	260 (≈ 591 µM)	2.16	EC50 [12]: 2.46 nM
Cc1cc(/C=C/C#N)cc(C)c1Nc1ccnc(Nc2ccc(C#N)cc2)n1 [RILPIVIRINE]	1.93					80.2	> 5						CC50 at 24 h [3]: > 30000 nM
